# The list is a sample of the results.
# Apaf-1 act – activators of human Apaf-1 apoptosome, primary screen, biochemical, DEVD-Rh110 fluorescence, uHTS; Apaf-1 apoptosome caspase-3 activation; stronger effect = lower value; activity change, negative = activation, % at 20 µM; AID 489031, 2010; Apoptotic protease-activating factor 1 (Homo sapiens), O14727; actives 0.31% (n = 330,000);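 active means activity change at or below -40% at 20 µM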
#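 Schedule: 30 min preincubation, 50 min reaction, room temperature / System: biochemical Apaf-1 apoptosome reconstitution / Medium: 20 mM HEPES pH 7.5 with CHAPS, BSA / Evaluation: Caspase-3 cleavage activity downstream of Apaf-1 activation / Detection: Caspase-3-released Rh110 fluorescence, 540 nm emission, 480 nm excitation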
# Rh110 act interf – Rh110 fluorescence interference by putative Apaf-1 activators, confirmation, artefact control for Apaf-1 activator project, biochemical, 20 µM; quenched caspase reaction, Ex480/Em540; shares compounds with Apaf-1 act; AID 504616, 2011; fluorescence interference (activity change), % at 20 µM, hits read low; 980 tested, under 10 active;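 active means mean activity change at or below -40% when tested at 20 µM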
# Apaf-1 act conf2 – Apaf-1 activators, single-dose retest, confirmation, biochemical, fluorescence, DEVD-Rh110, 20 µM. shares compounds with Apaf-1 act. reconstituted apoptosome caspase-3 activity; stronger effect = lower value. activity change, negative = activation, % at 20 µM. actives 5% (n = 980). AID 504617, 2011;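 active means mean activity change at or below -40%, meaning activation of 40% or more, at 20 µM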
# Numbers stand for hits; i = inactive.
SMILES,Apaf-1 act,others
O=C1NC(=S)N(c2ccc(F)cc2)C(=O)/C1=C/c1ccco1,i,
CC(C)CNC(=O)c1c(N)n(Cc2ccc3c(c2)OCO3)c2nc3ccccc3nc12,i,
COCCCn1c(N)c(C(=O)Nc2sc3c(c2C(=O)OC)CCCC3)c2nc3ccccc3nc21,i,
NC(N)=N/N=C/c1ccc(N(c2ccccc2)c2ccccc2)cc1,i,
Cc1ccc(C[n+]2c(-c3ccc(C)cc3)cc(-c3ccc(C)cc3)cc2-c2ccc(C)cc2)cc1,i,
COc1ccc(Cn2c(N)c(C(=O)NCc3ccco3)c3nc4ccccc4nc32)cc1OC,i,
O=c1[nH]c2ccccc2n1C1CCN(CCCC(c2ccc(F)cc2)c2ccc(F)cc2)CC1,i,
CCOC(=O)C(O)(c1ccc(N(C)C(=O)c2ccc(Cl)c(Cl)c2)cc1)C(F)(F)F (stereo not drawn),-190,Rh110 act interf=i;Apaf-1 act conf2=i
CC(C)OCCCNC(=O)c1c(N)n(Cc2cccs2)c2nc3ccccc3nc12,i,
CCOC(=O)c1c(NS(=O)(=O)c2ccccc2)n(CCCOC)c2nc3ccccc3nc12,i,
C[n+]1c2ccccc2nc2ccc(NCCO)cc21,i,
CC(C)CNC(=O)c1c(N)n(Cc2ccco2)c2nc3ccccc3nc12,i,
Cc1c(C(=O)Nc2ccccc2)cc(-c2ccccc2)n1CCCN1CCOCC1,-201,Rh110 act interf=i;Apaf-1 act conf2=i
CC[C@@H]1C(=O)OC[C@@H]1Cc1cncn1C,i,
O=C1N(CN2CCOCC2)c2ccccc2C1(O)c1c[nH]c2ccccc12 (stereo not drawn),-80,Rh110 act interf=i;Apaf-1 act conf2=i
Nc1cncc(C(=O)O)c1,i,
C=CCn1c(O)c(C(C)=Nc2ccc(C(=O)O)cc2)c(=O)[nH]c1=O,-77,Rh110 act interf=i;Apaf-1 act conf2=i
c1cncc(C2Nc3cccc4cccc(c34)N2)c1,i,
Ic1ccccc1CN[C@@H]1C2CCN(CC2)[C@@H]1C(c1ccccc1)c1ccccc1,i,
O=S1(=O)N(CCN2CC=C(c3c[nH]c4cc(F)ccc34)CC2)c2cccc3c2N1CCC3,i,
CN[C@H]1C[C@H]2O[C@@](C)([C@H]1OC)n1c3ccccc3c3c4c(c5c6ccccc6n2c5c31)C(=O)NC4,i,
c1ccc(CCCN2CCN(CCOC(c3ccccc3)c3ccccc3)CC2)cc1,i,
CCCCn1c(NC(=O)c2ccc(Br)o2)c(C(=O)OCC)c2nc3ccccc3nc21,i,
CNc1ccc2nc3ccccc3[n+](C)c2c1,i,
CCCCOP(=O)(CN1CCOCC1)OCCCC,-278,Rh110 act interf=i;Apaf-1 act conf2=i
